The test system of series [1] is P388. The series is described as follows: In vivo for the optimal dose for activity against P388 leukemia per injection. In kind it is functional, Mus musculus. Summed up:
(§1)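 P388 leukemia in mice, drug given ip on days 1-5 (Q01D×5, IP/IP, NCI testing protocol). Optimum response taken over doses, expressed as mg/kg per injection. Read-outs are %T/C survival and net log cell kill (Schabel method). Cured mice are included in the %T/C and net kill calculations.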

Another series deals with L1210. The series is described as follows: In vitro for its inhibitory activity against murine L1210 leukemia. The format is functional, cell-based. The settings on record: Mus musculus.
For a further series, the system named is P388 leukemia (mouse). Kind of series: Net log value for P388 leukemia cell kill in mice was determined.
The subject of series [2] is P388. Kind of series: Percentage T/C survival (treated vs control) against P388 leukemia (day 30 surv). The format is functional, Mus musculus. Summed up: as §1

Molecules are shown by their SMILES. A value given as a limit tells only on which side of the number the result lay.

As a reminder, the IC50 is the point on the concentration scale where inhibition reaches its midpoint. Low values mean higher potency, high ones lower potency. `CCN(CC)CCn1nc2c3c(c(NCCN4CCOC4=O)ccc31)Sc1ccc(O)cc1-2.Cl.O` came in with a Dose in the series with P388 [1] of 12.5 mg/kg. The molecule also had an IC50 in the series on L1210 of 4.3 nM.
Turning to `CCN(CC)CCn1nc2c3c(c(NCCNCCO)ccc31)Sc1ccc(OC)cc1-2.Cl`, in the series with P388 [1], the Dose was determined as 25 mg/kg. The same molecule showed an IC50 with L1210 of 200 nM. Besides, in the series with P388 leukemia (mouse), the “Net log cell kill” value is listed as 3.2.
What is called T/C is the ratio of treated to control. As for `CN(C)CCn1nc2c3c(c(N)ccc31)Sc1ccccc1-2.Cl.O`, the Dose with P388 [1] worked out at 12.5 mg/kg. Moreover, the IC50 with L1210 is 63 nM. The molecule further returned a T/C with P388 [2] of 165%. Moreover, the “Net log cell kill” value in the series on P388 leukemia (mouse) is 1.8.
In the series on P388 [1], `CCN(CC)CCn1nc2c3c(c(NCCN)ccc31)Sc1ccc(OC)cc1-2.Cl.O` displayed a Dose of 12.5 mg/kg. The IC50 in the series with L1210 was found to be 210 nM. Besides, in the series with P388 leukemia (mouse), the “Net log cell kill” value was found to be 3.9.
As for `CCN(CC)CCn1nc2c3c(c(NCCN)ccc31)Sc1ccc(O)cc1-2.Cl.O`, the Dose in the series with P388 [1] is 0.8 mg/kg. For the same molecule, the IC50 in the series on L1210 was found to be 2.6 nM. The T/C with P388 [2] is given as 186%.
In turn, `Cl.NCCn1nc2c3c(c(NCCNCCO)ccc31)Sc1ccccc1-2` returned a Dose in the series on P388 [1] of 12.5 mg/kg. For the same molecule, inhibition in the series with L1210 was half-maximal at 22 nM (IC50). Moreover, the T/C in the series on P388 [2] was found to be 233%. Also, the “Net log cell kill” value in the series on P388 leukemia (mouse) is on record as > 6.7.
Molecule `CCN(CC)CCn1nc2c3c(c(N)ccc31)Sc1ccc(OC)cc1-2.Cl` returned a Dose in the series on P388 [1] of 50 mg/kg. For the same molecule, the IC50 in the series on L1210 was 1500 nM. Besides, the “Net log cell kill” value in the series with P388 leukemia (mouse) is given as 1.4.
In turn, `CCN(CC)CCn1nc2c3c(c(N)ccc31)Sc1cccc(OC)c1-2` had a half-inhibitory concentration (IC50) in the series with L1210 of 2000 nM.
On the same count and under the same terms, to `CCN(CC)CCn1nc2c3c(c(N)ccc31)Sc1cccc(O)c1-2` belongs 61 nM.
For `CCN(CC)CCNc1ccc2c3c(nn2CCNCCO)-c2ccccc2Sc13.Cl.O`, the Dose in the series on P388 [1] came to 25 mg/kg. In the series with L1210, this molecule showed an IC50 of 240 nM. Also, in the series with P388 leukemia (mouse), the “Net log cell kill” value was 0.5.
Molecule `O=C1OCCN1CCNc1ccc2c3c(nn2CCNCCO)-c2ccccc2Sc13` gave an IC50 in the series on L1210 of 540 nM. This counts as sub-micromolar.
In the series on P388 [1], `CN(C)CCCn1nc2c3c(c(N)ccc31)Sc1ccccc1-2.Cl.O` had a Dose of 100 mg/kg. The IC50 in the series with L1210 was found to be 2000 nM. For the same molecule, the T/C in the series with P388 [2] is reported as 197%. Also, in the series on P388 leukemia (mouse), the “Net log cell kill” value stood at 4.
On the same counts, the results for `CN(C)CCn1nc2c3c(c(NCCN)ccc31)Sc1ccccc1-2.Cl.O` are 12.5 mg/kg, 15 nM, 270% and > 6.7.
Consider `CCN(CC)CCNc1ccc2c3c(nn2CCN(CC)CC)-c2ccccc2Sc13.Cl`, for which, in the series on P388 [1], the Dose worked out at 25 mg/kg. The molecule further registered an IC50 with L1210 of 50 nM. Besides, the “Net log cell kill” value in the series on P388 leukemia (mouse) was found to be 1.6.
Molecule `Cl.NCCn1nc2c3c(c(N)ccc31)Sc1ccccc1-2` gave a Dose in the series on P388 [1] of 12.5 mg/kg. The molecule also yielded a half-maximal inhibitory concentration (IC50) in the series on L1210 of 100 nM. The T/C in the series with P388 [2] turned out to be 181%. The “Net log cell kill” value with P388 leukemia (mouse) worked out at 3.1.
Molecule `CCN(CC)CCn1nc2c3c(c(NC(=O)CN)ccc31)Sc1cc(O)ccc1-2.Cl.O` displayed a Dose in the series with P388 [1] of 100 mg/kg. Half-maximal inhibition with L1210 (IC50) required 140 nM. Moreover, in the series with P388 [2], the T/C was found to be 195%.
In the series with P388 [1], `CCN(CC)CCn1nc2c3c(c(NC(=O)CN)ccc31)Sc1ccccc1-2.Cl.O` had a Dose of 20 mg/kg. Inhibition in the series with L1210 was half-maximal at 15 nM (IC50). The T/C in the series with P388 [2] worked out at 184%. Moreover, the “Net log cell kill” value in the series on P388 leukemia (mouse) turned out to be 2.4.
In the case of `CN(C)CCCn1nc2c3c(c(NCCN)ccc31)Sc1ccccc1-2.Cl.O`, the Dose with P388 [1] stood at 12.5 mg/kg. Also, it took 27 nM to reach half-maximal inhibition with L1210 (IC50). For the same molecule, the “Net log cell kill” value in the series with P388 leukemia (mouse) is > 6.7.
Consider `CCN(CC)CCn1nc2c3c(c(N)ccc31)Sc1cc(O)ccc1-2`, for which, in the series on L1210, the IC50 came to 190 nM.
On the same count and under the same terms, to `CCN(CC)CCn1nc2c3c(c(Cl)ccc31)S(=O)(=O)c1ccccc1-2` belongs 2200 nM.
`CCN(CC)CCn1nc2c3c(c(NCCN4CCOC4=O)ccc31)Sc1ccccc1-2` registered a Dose in the series with P388 [1] of 100 mg/kg. This molecule yielded a half-maximal inhibitory concentration (IC50) in the series on L1210 of 810 nM. Besides, the “Net log cell kill” value in the series with P388 leukemia (mouse) is given as 6.
For the molecule `O=S1(=O)c2ccccc2-c2nn(CCNCCO)c3ccc(Cl)c1c23`, the IC50 in the series on L1210 was found to be 920 nM.

The record behind these values is ChEMBL document CHEMBL1124226, “Benzothiopyranoindazoles, a new class of chromophore modified anthracenedione anticancer agents. Synthesis and activity against murine leukemias” (J Med Chem, 1988).
